The source made the active and inactive calls. No cut-off for these calls is given here.
Columns and labels:
MDA-MB-468 [1] = test: Antitumor activity against PTEN null human MDA-MB-468 cells xenografted female Ncr model assessed as body weight loss at 30 mg/kg, ip administered once a daily for 14 days relative to control; settings: time 14 day
PC-3 [2] = test: Antiproliferative activity against human PC-3 cells harboring PTEN deletion assessed as cell growth inhibition incubated for 96 hrs by SRB assay; type: functional
HCT-116 [3] = test: Antiproliferative activity against human HCT-116 cells harboring PI3KCA mutant assessed as cell growth inhibition incubated for 96 hrs by SRB assay; type: functional
[4] = Cmax in BALB/C mouse liver at 2.5 mg/kg, iv by LC-MS/MS analysis; type: ADME, organism-based
Method in brief: (§1)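 Female BALB/c mice, 6–8 weeks old, given 2.5 mg/kg i.v. in 10% DMSO, 0.5% Tween 20 in saline. Plasma came from serial bleeds; tissues were homogenized in 2 or 3 volumes PBS. Samples were methanol-precipitated with an analogue internal standard, then LC-MS/MS by multiple reaction monitoring against an 8-point external calibration of 2–20,000 nmol/L. Parameters came from WinNonlin noncompartmental analysis, model 201 for plasma and model 200 for tissues.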

HCT-116 [5] = test: Antitumor activity against PIK3CA mutant human HCT-116 cells xenografted female Ncr model assessed as T/C at 30 mg/kg, ip administered twice a daily for 21 days relative to control; type: functional; settings: time 21 day
[6] = Cmax in BALB/C mouse plasma at 2.5 mg/kg, iv by LC-MS/MS analysis; type: ADME, organism-based
Method in brief: as §1

HCT-116 [7] = test: Antitumor activity against PIK3CA mutant human HCT-116 cells xenografted female Ncr model assessed as T/C at 30 mg/kg, ip administered once a daily for 21 days relative to control; type: functional; settings: time 21 day
IGROV-1 = test: Antitumor activity against PIK3CA mutant human IGROV-1 cells xenografted female Ncr model assessed as T/C at 70 mg/kg, ip administered once a daily for 14 days relative to control; type: functional; settings: time 14 day
[8] = Drug metabolism in human microsomes incubated for 30 mins by LC-MS/MS analysis; type: ADME, Microsome; settings: read-out: Drug metabolism
Method in brief: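 Mouse or human microsomes incubated 30 min with inhibitor at 1 or 10 μmol/L. Metabolite detection by LC-MS/MS on an ion trap, with a 10–90% methanol gradient over 6 min and scan range 50–1,000 amu.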

MDA-MB-435 = test: Antitumor activity against ERB-B2 overexpressing human MDA-MB-435 cells xenografted female Ncr model assessed as T/C at 30 mg/kg, ip administered twice a daily for 14 days relative to control; type: functional; settings: time 14 day
MDA-MB-468 [9] = test: Antitumor activity against PTEN null human MDA-MB-468 cells xenografted female Ncr model assessed as T/C at 40 mg/kg, ip administered once a daily for 40 days relative to control; type: functional; settings: time 40 day
[10] = Toxicity in human OVCAR-3 cells xenografted female Ncr model at 15 to 30 mg/kg, ip administered daily for 15 days; type: organism-based; settings: in vivo, 360 h, dose 15-30 mg/kg, time 15 day
U-87 MG [11] = test: Inhibition of cell migration in human U-87MG cells at 50 nmol/L incubated for 16 to 24 hrs by transwell assay relative to control; type: functional, U-87MG ATCC; settings: time 16-24 hrs
Detroit 562 = test: Antiproliferative activity against human Detroit 562 cells harboring PI3KCA mutant assessed as cell growth inhibition incubated for 96 hrs by SRB assay; type: functional
[12] = Cmax in BALB/C mouse spleen at 2.5 mg/kg, iv by LC-MS/MS analysis; type: ADME, organism-based
Method in brief: as §1

OVCAR-3 [13] = settings: Homo sapiens, dose 100.0 mg/kg, route ip, time 750.0 min
[14] = AUClast in BALB/C mouse liver at 2.5 mg/kg, iv by LC-MS/MS analysis; type: ADME, organism-based
Method in brief: as §1

U-87 MG [15] = settings: Homo sapiens, time 24.0 hrs
[16] = Tmax in BALB/C mouse kidney at 2.5 mg/kg, iv by LC-MS/MS analysis; type: ADME, organism-based
Method in brief: as §1

U-87 MG [17] = test: Antitumor activity against human U-87MG cells xenografted female Ncr model assessed as ratio of p-AKT Ser473/total AKT at 100 mg/kg, ip by 30 to 60 mins after dosing by electrochemiluminescent immunoassay relative to control; type: functional, U-87MG ATCC; settings: time 30-60 min
PC-3 [18] = test: Antitumor activity against PTEN null human PC-3 cells xenografted male Ncr model assessed as body weight loss at 30 mg/kg, ip administered once a daily for 14 days relative to control; settings: time 14 day
[19] = Tmax in BALB/C mouse plasma at 50 mg/kg, ip by LC-MS/MS analysis; type: ADME, organism-based; settings: in vivo
Method in brief: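 Female BALB/c mice, 6–8 weeks old, dosed i.p. at 50 mg/kg in 20% […] β-cyclodextrin in saline, 0.1 mL/10 g. Serial blood samples; plasma was methanol-precipitated with an analogue internal standard. LC-MS/MS multiple reaction monitoring, external calibration 2–20,000 nmol/L. Noncompartmental analysis, model 200.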

[20] = Inhibition of recombinant human PI3K in cricetulus griseus CHO cells expressing GFP-tagged PDK1 assessed as translocation to the plasma membrane following IGF-1 stimulation by fluorescence assay
Method in brief: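 CHO cells expressing GFP-tagged AKT1, AKT2, AKT3 or PDK1, held in 0.05% serum with 0.1% BSA and stimulated with 100 nmol/L IGF-1. Plasma-membrane translocation was read by automated fluorescence imaging, with IC50 from concentration-response curves; Z' above 0.5.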

[21] = Antitumor activity against PIK3CA mutant human […] cells xenografted female Ncr model assessed as T/C at 100 mg/kg, ip administered twice a daily for 16 days relative to control; type: functional; settings: time 16 day
OVCAR-3 [22] = settings: Homo sapiens, dose 100.0 mg/kg, route ip, time 750.0 min; remark: listed apart in the source
U-87 MG [23] = test: Antitumor activity against PTEN null human U-87MG cells xenografted female Ncr model assessed as body weight loss at 40 mg/kg, ip administered daily for 14 days relative to control; settings: time 14 day
PC-3 [24] = test: Antitumor activity against PTEN null human PC-3 cells xenografted male Ncr model assessed as T/C at 30 mg/kg, ip administered twice a daily for 14 days relative to control; type: functional; settings: time 14 day
OVCAR-3 [25] = settings: Homo sapiens, dose 100.0 mg/kg, route ip
[26] = Volume of distribution in BALB/C mouse plasma at 2.5 mg/kg, iv by LC-MS/MS analysis; type: ADME, organism-based
Method in brief: as §1

HCT-116 [27] = test: Antitumor activity against PIK3CA mutant human HCT-116 cells xenografted female Ncr model assessed as T/C at 30 mg/kg, ip administered once a daily for 14 days relative to control; type: functional; settings: time 14 day
U-87 MG [28] = test: Inhibition of recombinant PI3K in human U-87MG cells assessed as phosphorylation of GSK3beta at Ser9 at 5 times of GI50 concentration within 15 mins treatment by immunoblot analysis; type: cell-based

GI50 (PC-3 [2]): 100 nM | GI50 (HCT-116 [3]): 930 nM | Cmax [4]: 802 nM | Cmax [6]: 4170 nM | metabolised at 0.5 h [8]: > 70% | Cmax [12]: 1360 nM | AUC(0-t) [14]: 0.801 µM·h | Tmax [16]: 4.98 min | Tmax [19]: 15 min | IC50 [20]: 66 nM | Vd [26]: 0.2 L
Compound: Oc1cccc(-c2nc(N3CCOCC3)c3oc4ncccc4c3n2)c1 [PI-103]
Body weight loss (MDA-MB-468 [1]): <15% | T/C (HCT-116 [5]): 48% | T/C (HCT-116 [7]): 98.6% | T/C (IGROV-1): 74.7% | T/C (MDA-MB-435): 69.8% | T/C (MDA-MB-468 [9]): 52.8% | Activity [10]: Toxic | inhibition at 0.05 µM (U-87 MG [11]): 44% | GI50 (Detroit 562): 360 nM | inhibition (OVCAR-3 [13]): Active | inhibition (U-87 MG [15]): Active | Activity (U-87 MG [17]): ~50% | Body weight loss (PC-3 [18]): <15% | T/C [21]: 36% | inhibition (OVCAR-3 [22]): Active | Body weight loss (U-87 MG [23]): <15% | T/C (PC-3 [24]): 43.3% | inhibition (OVCAR-3 [25]): Active | T/C (HCT-116 [27]): 68% | inhibition (U-87 MG [28]): Active

— ChEMBL document CHEMBL5661974, “Pharmacologic characterization of a potent inhibitor of class I phosphatidylinositide 3-kinases” (Cancer Res, 2007)
